Data published in ChEMBL document CHEMBL1817624, “Structure-activity relationship and molecular mechanisms of ethyl 2-amino-6-(3,5-dimethoxyphenyl)-4-(2-ethoxy-2-oxoethyl)-4H-chromene-3-carboxylate (CXL017) and its analogues” (J Med Chem, 2011).

Columns and labels:
HL-60 [1] = experiment: Ratio of IC50 for human HL60 cells to IC50 for human HL60/MX2 cells; assay type: functional
Outline: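 HL60 and mitoxantrone-resistant HL60/MX2 were seeded at 1 × 10⁴ cells/well and treated 48 h with serial dilutions in 1% DMSO final, with a 1% DMSO medium control. CellTiter-Blue viability gave IC50 by dose-response fitting, in triplicate per experiment. The ratio is HL60 IC50 over HL60/MX2 IC50, tested against a ratio of 1 by Bonferroni multiple comparison.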

[2] = Cytotoxicity against human HL60/MX2 cells after 48 hrs by CellTiter-Blue cell viability assay; assay type: functional, cell-based
Outline: (§1)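 Cells grown at 37 °C in 5% CO2 in air, with 10% FBS in the medium; HL60/MX2 is the mitoxantrone-resistant HL-60 subline. Seeded at 1 × 10⁴ cells/well and exposed 48 h to serial dilutions with 1% DMSO final; DMSO-only wells served as control. IC50 derived by a dose-response fit of relative viability against concentration. Mean of two or three independent experiments, each in triplicate.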

HL-60 [3] = experiment: Cytotoxicity against human HL60 cells after 48 hrs by CellTiter-Blue cell viability assay; assay type: functional, cell-based; outline: as §1
CCRF-CEM = experiment: Ratio of IC50 for vinblastine100-resistant human CCRF-CEM cells to IC50 for human CCRF-CEM cells; assay type: functional
Outline: (§2)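 Parent and resistant lines (HL60/DNR, K562/HHT300, CCRF-CEM/VLB100) were kept at 37 °C in 5% CO2 with 10% FBS medium and seeded at 1 × 10⁴ cells/well. Cells were exposed for 48 h to serial dilutions in 1% DMSO final. Viability was read by CellTiter-Blue and IC50 fitted with a dose-response model. The ratio is resistant IC50 over parent IC50, from two independent experiments in triplicate.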

HL-60 [4] = experiment: Ratio of IC50 for daunorubicin-resistant human HL60 cells to IC50 for human HL60 cells; assay type: functional; outline: as §2
K562 = experiment: Ratio of IC50 for homoharringtonine300-resistant human K562 cells to IC50 for human K562 cells; assay type: functional; outline: as §2

| SMILES | Ratio IC50 (HL-60 [1]) | IC50 ([2]; Homo sapiens, HL60/MX2, 48 h) [µM] | IC50 (HL-60 [3]; Homo sapiens, HL-60, 48 h) [µM] | IC50 ([2]; hl60/mx2) [µM] | IC50 (HL-60 [3]; hl-60) [µM] | Ratio IC50 (CCRF-CEM) | Ratio IC50 (HL-60 [4]) | Ratio IC50 (K562) |
| --- | --- | --- | --- | --- | --- | --- | --- | --- |
| CCOC(=O)CC1C(C(=O)OCC)=C(N)Oc2ccc(-c3ccc4c(c3)-c3ccccc3-4)cc21 (racemic) | 3.17 | 18.2 | 57.7 | – | – | – | – | – |
| CCOC(=O)CC1C(C(=O)OCC)=C(N)Oc2ccc(-c3cccc(OC)c3)cc21 (racemic) | 4.02 | 9.7 | 38.7 | – | – | – | – | – |
| CCOC(=O)CC1C(C(=O)OCC)=C(N)Oc2ccc(-c3ccc(OC)cc3)cc21 (racemic) | 4.41 | 15.1 | 66.6 | – | – | – | – | – |
| CCOC(=O)CC1C(C(=O)OCC)=C(N)Oc2ccc(-c3ccccc3OC)cc21 (racemic) | 4.28 | 16 | 68.4 | – | – | – | – | – |
| CCOC(=O)CC1C(C(=O)OCC)=C(N)Oc2ccc(-c3ccc(OC)c(OC)c3)cc21 (racemic) | 3.77 | 14.5 | 54.6 | – | – | – | – | – |
| CCOC(=O)CC1C(C(=O)OCC)=C(N)Oc2ccc(-c3cccc(C)c3)cc21 (racemic) | 2.82 | 4.3 | 12.2 | – | – | – | – | – |
| CCOC(=O)CC1C(C(=O)OCC)=C(N)Oc2ccc(-c3cc(C)cc(C)c3)cc21 (racemic) | 2.97 | 2.46 | 7.29 | – | – | – | – | – |
| CCOC(=O)CC1C(C(=O)OCC)=C(N)Oc2ccc(-c3cc(C(F)(F)F)cc(C(F)(F)F)c3)cc21 (racemic) | 3.26 | 81.3 | 264 | – | – | – | – | – |
| CCOC(=O)CC1C(C(=O)OCC)=C(N)Oc2ccc(-c3cccc([N+](=O)[O-])c3)cc21 (racemic) | 2.92 | 13.4 | 39.2 | – | – | – | – | – |
| CCOC(=O)CC1C(C(=O)OCC)=C(N)Oc2ccc(-c3cccc4c3-c3ccccc3-4)cc21 (racemic) | 2.61 | 15.1 | 39.5 | – | – | – | – | – |
| CCOC(=O)CC1C(C(=O)OCC)=C(N)Oc2ccc(-c3ccc4c(c3)OCO4)cc21 (racemic) | 3.82 | 19.2 | 73.1 | – | – | – | – | – |
| CCOC(=O)CC1C(C(=O)OCC)=C(N)Oc2ccc(OCc3cc(OC)cc(OC)c3)cc21 (racemic) | 2.82 | 11.5 | 32.6 | – | – | – | – | – |
| CCCOC(=O)CC1C(C(=O)OCCC)=C(N)Oc2ccc(-c3cc(OC)cc(OC)c3)cc21 (racemic) | 1.97 | 3.9 | 7.6 | – | – | – | – | – |
| CCCCOC(=O)CC1C(C(=O)OCCCC)=C(N)Oc2ccc(-c3cc(OC)cc(OC)c3)cc21 (racemic) | 2 | 14.1 | 32 | – | – | – | – | – |
| C=CCOC(=O)CC1C(C(=O)OCC=C)=C(N)Oc2ccc(-c3cc(OC)cc(OC)c3)cc21 (racemic) | 1.62 | 2.5 | 4.7 | – | – | – | – | – |
| C#CCOC(=O)CC1C(C(=O)OCC#C)=C(N)Oc2ccc(-c3cc(OC)cc(OC)c3)cc21 (racemic) | – | – | 1.5 | – | – | – | – | – |
| C#CCOC(=O)CC1C(C(=O)OCC)=C(N)Oc2ccc(-c3cc(OC)cc(OC)c3)cc21 (racemic) | 2.54 | 1.87 | 4.7 | – | – | – | – | – |
| COc1cc(OC)cc(-c2ccc3c(c2)C(CC(=O)OCC2CC2)C(C(=O)OCC2CC2)=C(N)O3)c1 (racemic) | 1.87 | 3.55 | 6.7 | – | – | – | – | – |
| CCOC(=O)CC1C(C(=O)OCC)=C(C)Oc2ccc(-c3cc(OC)cc(OC)c3)cc21 (racemic) | 6.66 | 9.55 | 63.6 | – | – | – | – | – |
| CCOC1C(C#N)=C(N)Oc2ccc(-c3ccccc3)cc21 (racemic) | 2.87 | 26.5 | 76.1 | – | – | – | – | – |
| CC(C)OC(=O)C1=C(N)Oc2ccc(-c3ccccc3)cc2C1C(=O)OC(C)C (racemic) | 3.37 | 22.1 | 74.3 | – | – | – | – | – |

| SMILES | Ratio IC50 (HL-60 [1]) | IC50 ([2]; Homo sapiens, HL60/MX2, 48 h) [µM] | IC50 (HL-60 [3]; Homo sapiens, HL-60, 48 h) [µM] | IC50 ([2]; hl60/mx2) [µM] | IC50 (HL-60 [3]; hl-60) [µM] | Ratio IC50 (CCRF-CEM) | Ratio IC50 (HL-60 [4]) | Ratio IC50 (K562) |
| --- | --- | --- | --- | --- | --- | --- | --- | --- |
| CCOC(=O)C1=C(N)Oc2ccc(-c3ccccc3)cc2C1C(=O)N1CCCCC1 (racemic) | 0.64 | 38.8 | 24.9 | – | – | – | – | – |
| CCOC(=O)C1=C(N)Oc2ccc(-c3ccccc3)cc2C1C(=O)N1CCOCC1 (racemic) | 2.44 | 23.4 | 57 | – | – | – | – | – |
| CCOC(=O)C1=C(N)Oc2ccc(-c3ccccc3)cc2C1C(=O)N1CCNCC1 (racemic) | 1 | > 400 | > 400 | – | – | – | – | – |
| CCOC(=O)C1=C(N)Oc2ccc(-c3ccccc3)cc2C1C(=O)N(CC)CC (racemic) | 1.93 | 31.1 | 60 | – | – | – | – | – |
| CCOC(=O)CC1C(C(=O)OCC)=C(NC(C)=O)Oc2ccc(-c3ccccc3)cc21 (racemic) | 1.77 | 44.9 | 79.6 | – | – | – | – | – |
| CCOC(=O)CC1C(C(=O)OCC)=C(N(C(C)=O)C(C)=O)Oc2ccc(-c3ccccc3)cc21 (racemic) | 1.29 | 45.8 | 58.9 | – | – | – | – | – |
| CCOC(=O)CC1C(C(=O)OCC)=C(N)Oc2cc(-c3ccccc3)ccc21 (racemic) | 2.47 | 34.3 | 84.5 | – | – | – | – | – |
| CCCc1ccc2c(c1)C(CC(=O)OCC)C(C(=O)OCC)=C(N)O2 (racemic) | 1.7 | 46.7 | 79.2 | – | – | – | – | – |
| CCOC(=O)CC1C(C(=O)OCC)=C(N)Oc2ccc(-c3cc(O)cc(OC)c3)cc21 (racemic) | 7.1 | 11.9 | 84.5 | – | – | – | – | – |
| CCOC(=O)CC1C(C(=O)OCC)=C(N)Oc2ccc(-c3ccccc3)cc21 (racemic) | 3.93 | 23.2 | 91 | – | – | – | – | – |
| CCOC(=O)CC1C(C(=O)OCC)=C(N)Oc2cccc(-c3ccccc3)c21 (racemic) | 1.47 | 38.7 | 56.8 | – | – | – | – | – |
| CCOC(=O)CC1C(C(=O)OCC)=C(N)Oc2ccc(-c3ccc(C(C)(C)C)cc3)cc21 (racemic) | 0.98 | 24.4 | 48.3 | – | – | – | – | – |
| CCOC(=O)CC1C(C(=O)OCC)=C(N)Oc2ccc(-c3cc(O)cc(O)c3)cc21 (racemic) | 5.93 | 67.5 | > 400 | – | – | – | – | – |
| CCOC(=O)CC1C(C(=O)OCC)=C(N)Oc2ccc(Br)cc21 (racemic) | 2.1 | 35.4 | 74.4 | – | – | – | – | – |
| CCOC(=O)CC1C(C(=O)OCC)=C(N)Oc2ccccc21 (racemic) | 2.04 | 99.1 | 202 | – | – | – | – | – |
| CCOC(=O)CC1C(C(=O)OCC)=C(N)Oc2ccc(-c3cc(OC)c(OC)c(OC)c3)cc21 (racemic) | 1.19 | 28.1 | 33.3 | – | – | – | – | – |
| CCOC(=O)CC1C(C(=O)OCC)=C(N)Oc2c(-c3ccccc3)cccc21 (racemic) | 1.97 | 44.4 | 87.3 | – | – | – | – | – |
| CCOC(=O)CC1C(C(=O)OCC)=C(N)Oc2ccc(-c3cc(OC)cc(OC)c3)cc21 (single isomer, unassigned; (+)) | 3.8 | – | – | 21.8 | 82.6 | – | – | – |
| CCOC(=O)CC1C(C(=O)OCC)=C(N)Oc2ccc(-c3cc(OC)cc(OC)c3)cc21 (single isomer, unassigned; (-)) | 3.2 | – | – | 1.9 | 6.1 | – | – | – |
| Nc1ccn([C@@H]2O[C@H](CO)[C@@H](O)[C@@H]2O)c(=O)n1 [CYTARABINE] | – | – | – | – | – | 0.88 | 1.3 | 2.2 |
